Laboratory results taken from ChEMBL document CHEMBL4680229, “Design, synthesis and bioactivity study of N-salicyloyl tryptamine derivatives as multifunctional agents for the treatment of neuroinflammation” (Eur J Med Chem, 2020).
Activity calls are given as the source filed them. The calls are words filed in the database; no cut-off is given here.

Assays:
[1] = organism: Homo sapiens; experiment: Selectivity index, ratio of IC50 for inhibition of human COX1 to IC50 for inhibition of human COX2
[2] = system: C6; experiment: Cytotoxicity against rat C6 cells assessed as reduction in cell viability after 24 hrs by MTT assay; format: cell-based; settings: C6, 24 h
In short: (§1)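 C6 or BV2 cells seeded at 1–5×10^5 per well; after 12 h exposed to 0, 6.25, 12.5, 25, 50 or 100 μM (final, DMSO <0.4%) for 24 h. MTT added for 4 h, dissolved in DMSO, read at 570 nm. IC50 as mean of three independent experiments run in triplicate.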

[3] = system: BV-2; experiment: Cytotoxicity against mouse BV-2 cells assessed as reduction in cell viability after 24 hrs by MTT assay; format: cell-based; settings: BV-2, 24 h; in short: as §1
[4] = Antioxidant activity assessed as DPPH radical scavenging activity incubated for 30 mins; format: functional
In short: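 Compound in ethanol at 2.5–40 μM final, mixed 1:1 with 700 μmol/L ethanolic DPPH; 30 min in the dark at room temperature, absorbance at 515 nm. Serotonin used as standard; EC50 from three independent experiments.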

[5] = system: BV-2; experiment: Inhibition of LPS-induced TNFalpha production in mouse BV-2 cells after 24 hrs by ELISA; format: functional, cell-based; settings: dose 10-40 µM
In short: (§2)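 BV2 cells at 5×10^5 cells/mL stimulated with LPS 1 μg/mL; compound at 10, 20 or 40 μM final for 24 h, DMSO in blanks. Supernatant TNF-α and IL-10 measured by sandwich ELISA and PGE2 by competitive ELISA, OD at 450 nm; at least three independent experiments.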

[6] = system: BV-2; experiment: Antiinflammatory activity against LPS-induced mouse BV-2 cells assessed as increase in IL-10 production at 40 uM after 24 hrs by ELISA; format: functional, cell-based; in short: as §2
[7] = system: C6; experiment: Antiinflammatory activity against LPS-induced rat C6 cells assessed as decrease in INOS protein expression at 40 uM after 24 hrs by Western blot analysis relative to control; format: functional; set-up: scale not given: the % may be the effect or the level left
In short: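 C6 cells; LPS 10 μg/mL plus compound at 10, 20 or 40 μM for 24 h. Lysates with RIPA/PMSF, 30 μg protein on 8% SDS-PAGE, iNOS immunoblot and densitometry; at least three independent experiments.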

[8] = system: BV-2; experiment: Antiinflammatory activity against LPS-induced mouse BV-2 cells assessed as decrease in COX2 protein expression at 40 uM after 24 hrs by Western blot analysis; format: functional, cell-based
In short: (§3)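 BV2 cells in DMEM with 10% FBS; LPS 1 μg/mL plus compound at 10, 20 or 40 μM final for 24 h. Lysates in RIPA with 1 mM PMSF; 30 μg protein on 8% SDS-PAGE and blotted for iNOS and COX-2, GAPDH as reference; ECL detection and densitometry; at least three independent experiments.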

[9] = system: BV-2; experiment: Antiinflammatory activity against LPS-induced mouse BV-2 cells assessed as decrease in COX2 protein expression after 24 hrs by Western blot analysis; format: functional, cell-based; settings: BV-2, 24 h; in short: as §3
[10] = system: BV-2; experiment: Antiinflammatory activity against LPS-induced mouse BV-2 cells assessed as decrease in ROS production at 10 to 40 uM after 6 hrs by DCFH-DA fluorescence probe based flow cytometric analysis; format: functional, cell-based; settings: dose 10-40 µM
In short: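 BV2 cells with LPS 1 μg/mL and compound at 10, 20 or 40 μM for 6 h, then DCFH-DA 20 μM final for 30 min at 37 °C. Washed in cold PBS and read by flow cytometry, excitation 485 nm and emission 530 nm.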

[11] = system: Mus musculus; experiment: Antiinflammatory activity against LPS-induced hippocampal neuroinflammatory Kunming mouse model assessed as reduction in GFAP level in hippocampus at 50 mg/kg, ip administered bid for 6 days by DAPI staining based microscopic method; format: functional, organism-based; settings: time 6.0 day
[12] = system: Mus musculus; experiment: Antiinflammatory activity against LPS-induced hippocampal neuroinflammatory Kunming mouse model assessed as reduction in iba-1 level in hippocampus at 50 mg/kg, ip administered bid for 6 days by DAPI staining based microscopic method; format: functional, organism-based; settings: time 6.0 day
[13] = system: Mus musculus; experiment: Antiinflammatory activity against LPS-induced hippocampal neuroinflammatory Kunming mouse model assessed as reduction in iba-1 level in hippocampus at 50 mg/kg, ip administered bid for 6 days by Western blot analysis; format: functional, organism-based; settings: time 6.0 day
[14] = system: Mus musculus; experiment: Antiinflammatory activity against LPS-induced hippocampal neuroinflammatory Kunming mouse model assessed as increase in integral neurons at 50 mg/kg, ip administered bid for 6 days by Nissl staining based microscopic method; format: functional, organism-based; settings: time 6.0 day
[15] = Toxicity in Kunming mouse assessed as behavioral changes at 1000 mg/kg, po up to 14 days; format: organism-based; settings: in vivo, 336 h, time <=14 day
In short: (§4)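 Mice, five male and five female, given a single oral dose of 1000 mg/kg and observed for behaviour for 14 days. Heart, liver, kidney and stomach then examined grossly and after H&E staining, compared with vehicle controls.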

[16] = Toxicity in Kunming mouse assessed as changes in liver at 1000 mg/kg, po after 14 days; format: organism-based; settings: in vivo, 336 h, time 14 day; in short: as §4
[17] = Toxicity in Kunming mouse assessed as changes in kidney at 1000 mg/kg, po after 14 days; format: organism-based; settings: in vivo, 336 h, time 14 day; in short: as §4
[18] = Toxicity in Kunming mouse assessed as changes in stomach at 1000 mg/kg, po after 14 days; format: organism-based; settings: in vivo, 336 h, time 14 day; in short: as §4
[19] = Tmax in Sprague-Dawley rat at 50 mg/kg, ip up to 24 hrs by LC-MS analysis; format: ADME, organism-based; settings: in vivo
In short: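 Male Sprague-Dawley rats, six per group, single 50 mg/kg intraperitoneal dose; parameters derived by non-compartmental analysis using the linear trapezoidal method; mean ± SD, n = 6.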

[20] = molecular target: Prostaglandin G/H synthase 2 (Homo sapiens) (UniProt P35354); experiment: Inhibition of human COX2 assessed as reduction in PGF2alpha formation using arachidonic acid as substrate incubated for 10 mins by ELISA
Prostaglandin G/H synthase 2 (Homo sapiens), sequence (P35354 whole entry, looked up): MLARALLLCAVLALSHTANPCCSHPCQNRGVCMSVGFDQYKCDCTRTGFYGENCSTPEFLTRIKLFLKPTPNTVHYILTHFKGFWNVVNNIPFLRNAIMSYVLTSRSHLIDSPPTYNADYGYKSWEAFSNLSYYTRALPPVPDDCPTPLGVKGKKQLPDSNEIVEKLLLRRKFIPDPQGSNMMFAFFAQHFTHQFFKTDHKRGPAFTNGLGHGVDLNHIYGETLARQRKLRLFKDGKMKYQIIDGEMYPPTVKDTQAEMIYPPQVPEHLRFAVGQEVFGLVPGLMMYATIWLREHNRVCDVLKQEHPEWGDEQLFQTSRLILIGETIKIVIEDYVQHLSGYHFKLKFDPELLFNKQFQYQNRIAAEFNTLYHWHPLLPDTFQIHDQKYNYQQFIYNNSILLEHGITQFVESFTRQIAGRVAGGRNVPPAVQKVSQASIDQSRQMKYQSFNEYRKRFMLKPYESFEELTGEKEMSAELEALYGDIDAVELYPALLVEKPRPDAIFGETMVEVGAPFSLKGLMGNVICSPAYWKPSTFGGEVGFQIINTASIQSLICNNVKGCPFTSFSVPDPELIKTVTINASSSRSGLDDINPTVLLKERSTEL

Row | SMILES | Ratio IC50 [1] | IC50 [2] [µM] | IC50 [3] [µM] | EC50 [4] [µM] | inhibition [5] | Activity [6] | Activity [7] [%] | Activity [8] | IC50 [9] [µM] | Activity [10] | Activity [11] | Activity [12] | Activity [13] | Activity [14] | Activity [15] | Activity [16] | Activity [17] | Activity [18] | Tmax [19] [min] | IC50 [20] [µM]
1 | Cc1ccc(C(=O)NCCc2c[nH]c3ccccc23)c(O)c1 | 3.95 | > 100 | > 100 | 25.2 | Dose-dependent effect | Active | 29 | inactive | > 40 | Active | Active | Active | Active | Active | Non-Toxic | Non-Toxic | Non-Toxic | Non-Toxic | 11.4 | 4.16
2 | O=C(NCCc1c[nH]c2ccc(O)cc12)c1ccccc1Nc1ccccc1 | 0.76 | > 100 | > 100 | 3.82 | – | Active | 95 | Active | – | Active | Active | – | – | Active | Non-Toxic | Non-Toxic | Non-Toxic | Non-Toxic | 55.2 | 0.5
